HUVEC prolif 384: blocks proliferation of human endothelial cells | HUVEC proliferation, CellTiter-Glo luminescence, 72 h; active compounds read low | viability, % at 10 µM (by protocol) | 86,000 tested, 1.1% active | AID 648;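 active = viability at or below 30%; inactive = viability above 30%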
HCT116 bCat-KO: beta-catenin-lacking colon tumor cell growth suppression. HCT116 beta-catenin knockout viability, CellTiter-Glo, 60 h; active compounds read low. viability, % at 10 µM. 140,000 tested, 1.5% active;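 active = viability at or under a set limit, the compound median less 4 SD, cut at about 6% in these data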
HCT116 PTEN-null: growth suppressors of cells with PTEN tumor suppressor deletion. 140,000 tested, 1.2% active. AID 827. HCT116 PTEN-null viability, CellTiter-Glo, 60 h; active compounds read low. viability, % at 10 µM;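 active = viability at or below a set limit, 4 SD under the median of all tested compounds, cut at about 3.7% in these data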;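 also: PTEN knockout HCT116 line with beta catenin targeted HCT116 as companion control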
H69AR inhibit: growth inhibitors of human H69AR lung tumor cells | H69AR lung tumor viability, ATP luminescence, 72 h; active compounds read low | viability, % at 10 µM | 85,000 tested, 6% active | AID 598;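 active = viability at or below 40%; inactive = viability above 40%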;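 also: multidrug resistant small cell line overexpressing MRP-1 efflux transporter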
Lung fibro prol: blocks proliferation of human lung fibroblasts. LL 47 human lung fibroblast viability, ATP luminescence; active compounds read low. viability, % at 10 µM. 85,000 tested, 1.1% active;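 active = viability at or below 50% in the single dose screen; inactive = viability above 50%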;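 also: compound exposure lasted 72 h before the ATP readout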
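material = human LL 47 lung fibroblast cells | dosing = compounds added from tenfold dosing solution, 0.1% DMSO final | timing = overnight cell rest, 72 h compound treatment at 37 °C | measured by = CellTiter-Glo luminescence measuring cellular ATP | evaluation = % viability versus median cells-only luminescence | control set = cell-only wells, no compound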
Each line names hits and unclear results; the compound was inactive in the other large screens. Shown is part of a subset that was picked to be rich in hits.

CCCCNC(=O)C(C#N)c1nc2ccccc2nc1N1CCCC1 (centres undefined)	none
CC(=O)c1ccc(NC(=O)c2ccc(S(=O)(=O)N3CCCC3)cc2)cc1	none
COc1cc2c(=O)n(Cc3ccco3)c(=O)n(CC(=O)c3cccc(Br)c3)c2cc1OC	H69AR inhibit 2.4
Cn1c(=O)cc(SCC(=O)NCCC2=CCCCC2)c2ccccc21	none (no result: HUVEC prolif 384, H69AR inhibit, Lung fibro prol)
COC(=O)CCS(=O)(=O)c1nc(-c2ccccc2)cc(C(F)(F)F)n1	H69AR inhibit 1.4, Lung fibro prol 27.5
CN(c1ccccc1)c1nc(-n2ccnc2)nc(-n2ccnc2)n1	H69AR inhibit 32
CC1CCCC(C)N1C(=O)Cn1cc(/C=C2/C(=O)Nc3ccccc32)c2ccccc21 (centres undefined)	H69AR inhibit 23
O=C(CCN1CCOCC1)c1ccccc1	HCT116 bCat-KO 1.2, HCT116 PTEN-null 1.0
Cc1[nH]c2ccccc2c1SCCN	H69AR inhibit 34.6 (no result: HCT116 bCat-KO, HCT116 PTEN-null)
Fc1ccc2c(Cl)c(-c3nnc(-c4cccs4)o3)sc2c1	H69AR inhibit 11.6, Lung fibro prol 24.1
COCCNS(=O)(=O)c1cc(C)c(C)cc1C	none (no result: HUVEC prolif 384, H69AR inhibit, Lung fibro prol)
CCN(CC)CC(=O)Nc1ccc2c(c1)Nc1ccccc1CC2	H69AR inhibit 4.0
Cc1cc(NCCCN2CCOCC2)n2nc(C)c(-c3ccccc3)c2n1	H69AR inhibit 22
Nc1cccc(Nc2nc(OC(C(F)(F)F)C(F)(F)F)nc(OC(C(F)(F)F)C(F)(F)F)n2)c1	HCT116 PTEN-null 2.4, H69AR inhibit 1.5
COc1ccc(S(=O)(=O)Nc2cc3c4c(oc3c3ccccc23)CC(C)(C)CC4=O)cc1	H69AR inhibit 15.4
Cc1ccc(-n2[nH]c(C)c(/C=N/Nc3ccc([N+](=O)[O-])cc3[N+](=O)[O-])c2=O)cc1	none (no result: HUVEC prolif 384, H69AR inhibit, Lung fibro prol)
COc1cc2cc(CN(C(=O)NC3CCCCC3)C3CCCC3)c(=O)[nH]c2cc1OC	none
CCOC(=O)CS(=O)(=O)c1ccccc1	none
COCc1cc(=O)[nH]c(Nc2nc3ccc(C)cc3o2)n1	H69AR inhibit 21.4, Lung fibro prol 5.2
Cc1ccc(-c2nc3n(n2)Cc2ccccc2-3)cc1	none
CCOC(=O)c1ccccc1NC(=O)c1cccs1	none
Cc1c(NC(=O)CSc2nc3ccccc3s2)c(=O)n(-c2ccccc2)n1C	none
O=C(O)CCc1nc2cccnc2n1Cc1ccccc1	none
Cc1cc(C)nc(NC(=O)c2ccc([N+](=O)[O-])o2)n1	HCT116 bCat-KO 4.2 (no result: HUVEC prolif 384, H69AR inhibit, Lung fibro prol)
Nc1ccc2c(c1)C(=O)C(=O)c1ccccc1-2	HUVEC prolif 384 3.1, HCT116 bCat-KO 1.0, HCT116 PTEN-null 1.1, H69AR inhibit 0.2, Lung fibro prol 2.1
O=C1NC(c2ccncc2)Nc2ccccc21 (centres undefined)	none
Cc1oc(-c2ccccc2)nc1CS(=O)CC(=O)N1CCc2ccccc2C1 (centres undefined)	none
Cc1cc(Cl)ccc1Oc1nccc(N(C)C)c1C#N	none (no result: HUVEC prolif 384, H69AR inhibit, Lung fibro prol)
O=C(CCc1ccc(S(=O)(=O)N2CCOCC2)cc1)Nc1nc(COc2ccccc2)cs1	none (no result: HUVEC prolif 384, H69AR inhibit, Lung fibro prol)
COc1ccc(C(=O)Nc2ccccc2C(=O)N(Cc2ccco2)C(C(N)=O)C(C)C)cc1 (centres undefined)	HCT116 bCat-KO 1.1, HCT116 PTEN-null 1.0, H69AR inhibit 5.6, Lung fibro prol 41.9
CCOc1cc2[nH]c(=O)n(CC3CCC(C(=O)NC(C)CC)CC3)c(=O)c2cc1OCC (centres undefined)	none (no result: HCT116 bCat-KO, HCT116 PTEN-null)
O=C(c1ccco1)N1CCN(c2ncnc3c2[nH]c2ccccc23)CC1	none
O=C(NCc1ccco1)Nc1ccc2nsnc2c1	H69AR inhibit 31
Cc1nc2c(c(=O)n1CC1CCCO1)c1nc3ccccc3nc1n2CCC(C)C (centres undefined)	none (no result: HCT116 bCat-KO, HCT116 PTEN-null)
CCCS(=O)(=O)c1c(S(=O)(=O)CCC)c2cc(CC)ccn2c1C(=O)OC	H69AR inhibit 24
Cc1ccc(-c2noc(C3CCN(S(=O)(=O)c4ccc5c(c4)OCCO5)CC3)n2)o1	H69AR inhibit 40
CN1Cc2cccc3c2C(Cc2ccccc2S3)C1 (centres undefined)	none (no result: HUVEC prolif 384, H69AR inhibit, Lung fibro prol)
Cc1c2ccccc2nc2c(F)c(NCCO)c(F)c(F)c12	none (no result: HUVEC prolif 384, H69AR inhibit, Lung fibro prol)
O=C(COc1ccc(Cl)cc1)Nc1ccccc1C(=O)NCc1ccco1	Lung fibro prol 37.1
COc1ccccc1C(=O)NC(=Nc1nc2ccccc2o1)NC(=O)c1ccccc1OC	HUVEC prolif 384 14, HCT116 bCat-KO 2.5, HCT116 PTEN-null 2.1, H69AR inhibit 18
CCOc1cc2[nH]c(=S)n(CCN3CCC(C)CC3)c(=O)c2cc1OCC	none
Cc1ccc2nc(C(F)(F)F)c(C#N)c(N)c2c1	HCT116 bCat-KO 3.6 (no result: HUVEC prolif 384, H69AR inhibit, Lung fibro prol)
CCN1CCN(c2ccc(NC(=O)c3ccc4c(c3)[nH]c(=O)n4Cc3ccc(F)cc3)cc2)CC1	HCT116 bCat-KO 3.4, HCT116 PTEN-null 1.8 (no result: HUVEC prolif 384, H69AR inhibit, Lung fibro prol)
COC(=O)c1sc2ccccc2c1NC(=O)c1ccc(S(=O)(=O)N2CC(C)CC(C)C2)cc1 (centres undefined)	none (no result: HUVEC prolif 384, H69AR inhibit, Lung fibro prol)
Cc1ccc(S(=O)(=O)/C(C#N)=C/c2c(N3CCC(C(N)=O)CC3)nc3c(C)cccn3c2=O)cc1	none
O=C(N/N=C/C(Br)=C\c1ccccc1)c1ccc2nc[nH]c2c1	HCT116 bCat-KO 2.2, HCT116 PTEN-null 3.3 (no result: HUVEC prolif 384, H69AR inhibit, Lung fibro prol)
CCOC(=O)/C(C#N)=C/C1=C(N2CCCC2)CC(C)(CC)OC1 (centres undefined)	none
CCOC(=O)Nc1cc(=O)c2ccccc2o1	H69AR inhibit 14 (no result: Lung fibro prol)
N#CCCn1nnc2ccccc21	HCT116 bCat-KO 6.0
CCCCN(C)C(=O)C1CCC(=O)N(c2cc(OC)c(OC)c(OC)c2)C1c1ccc(OC)cc1 (centres undefined)	HCT116 bCat-KO 0.9, HCT116 PTEN-null 0.7
Cc1scc(C(=O)NNC(=S)NC(C)c2ccccc2)c1C (centres undefined)	none (no result: HUVEC prolif 384, H69AR inhibit, Lung fibro prol)
CCOC(=O)c1ccccc1Nc1cn(C(C)=O)c2ccccc12	H69AR inhibit 23.2, Lung fibro prol 45.9
COc1cc(C(=O)OCC(=O)c2cc(C)n(C)c2C)cc(NC(=O)c2ccco2)c1OC	HUVEC prolif 384 27, H69AR inhibit 11
CCOC(=O)C(/C(C)=N/NC(=O)C1CC1c1ccccc1)C(C)C (centres undefined)	none (no result: HUVEC prolif 384, H69AR inhibit, Lung fibro prol)
CC(=O)N(C)c1ccc(OCC(O)Cn2c3ccc(Cl)cc3c3cc(Cl)ccc32)cc1 (centres undefined)	HCT116 bCat-KO 2.8, HCT116 PTEN-null 1.8 (no result: HUVEC prolif 384, H69AR inhibit, Lung fibro prol)
CN1CCN(NS(=O)(=O)c2cccs2)CC1	none (no result: HUVEC prolif 384, H69AR inhibit, Lung fibro prol)
O=C(c1ccccc1)N1CCN(C2c3cccc4cccc(c34)C2NS(=O)(=O)c2ccccc2)CC1 (centres undefined)	none
COc1ccc(/C=N/NC(=O)c2c(-c3ccccc3)noc2C)cc1	none (no result: HUVEC prolif 384, H69AR inhibit, Lung fibro prol)
Oc1cccc(-c2nc3c4c(ncn3n2)-c2ccccc2CC42CCCC2)c1	HCT116 PTEN-null 2.4 (no result: HUVEC prolif 384, H69AR inhibit, Lung fibro prol)
CN(C)C(=O)CSc1cccc2cccnc12	HCT116 bCat-KO 4.3, H69AR inhibit 0.6, Lung fibro prol 40

Screening data (PubChem BioAssay)
